Measured values collected from several papers.
Each line is one published result; the experiments were not run side by side.
Observed: cell growth or viability

Compound	cell line	assay	conditions	endpoint	result
CNc1ncc2c(/C=C/C(=O)N3CCC(c4ccccc4)CC3)nn(CC3CCCC3)c2n1	OE33	resazurin	5 days	EC50	> 30 µM
CC(=O)Nc1ccc(Oc2nnc(-c3ccc(Cl)cc3)c3ccccc23)cc1	HepG2	MTT	0.625 µM	cell death	88.3%
CNc1ncc2c(/C=C/C(=O)N3CCC(OC)CC3)nn(CC3CCCO3)c2n1 (stereo not drawn)	OE33	resazurin	5 days	EC50	> 30 µM
CC(C)(C)c1cnc(CSc2cnc(NC(=O)C3CCN(CCCCCCCCSc4cccc5c4C(=O)N(C4CCC(=O)NC4=O)C5=O)CC3)s2)o1 (stereo not drawn)	HH	CCK-8	0.25 µM	viability	0%
O=C(C=Cc1ccccc1)Nc1ccc(Oc2nnc(-c3ccc(Cl)cc3)c3ccccc23)cc1	HepG2	MTT	2.5 µM	cell death	87.9%
COC1CCN(C(=O)/C=C/c2nn(CC3CCCC3)c3ncnc(N)c23)CC1	OE33	resazurin	5 days	EC50	> 30 µM
CC(C)(C)c1cnc(CSc2cnc(NC(=O)C3CCN(C(=O)COCCOCCSc4cccc5c4C(=O)N(C4CCC(=O)NC4=O)C5=O)CC3)s2)o1 (stereo not drawn)	HH	CCK-8	0.1 µM	viability	100%
CCOC(Cn1nc(/C=C/C(=O)N2CCC(OC)CC2)c2cnc(NC)nc21)OCC	OE33	resazurin	5 days	EC50	> 30 µM
CC(=O)c1nn(-c2ccc(C)cc2)/c(=N/N=C(\C)c2ccc(NC(=O)c3ccccc3)cc2)s1	HepG2	MTT	1.25 µM	viability	5.9%
CNc1ncc2c(/C=C/C(=O)N3CCC(C)CC3)nn(CC3CCCC3)c2n1	OE33	resazurin	5 days	EC50	> 30 µM
CC(C)(C)c1cnc(CSc2cnc(NC(=O)C3CCN(CCCCCCCCSc4cccc5c4CN(C4CCC(=O)NC4=O)C5=O)CC3)s2)o1 (stereo not drawn)	HH	CCK-8	1 nM	viability	97.4%
C=CC(=O)NC1CCN(c2ncc3ncnc(Nc4ccc(Oc5ccc6c(c5)ncn6C)c(C)c4)c3n2)CC1	MKN-7			EC50	0.00659 µM
CC(C)(C)c1cnc(CSc2cnc(NC(=O)C3CCN(CCCCSc4cccc5c4C(=O)N(C4CCC(=O)NC4=O)C5=O)CC3)s2)o1 (stereo not drawn)	HH	CCK-8	50 nM	viability	96.8%
CC(=NNC(=O)c1cccnc1)c1ccc(Nc2nnc(-c3ccc(Cl)cc3)c3ccccc23)cc1	HepG2	MTT	0.312 µM	cell death	6.41%
CC(C)(C)c1cnc(CSc2cnc(NC(=O)C3CCN(CCCCCCCSc4cccc5c4C(=O)N(C4CCC(=O)NC4=O)C5=O)CC3)s2)o1 (stereo not drawn)	HH	CCK-8	0.15 µM	viability	76.7%
CNc1ncc2c(/C=C/C(=O)N3CCCC(OC)C3)nn(Cc3cccc(C)c3)c2n1 (stereo not drawn)	OE33	resazurin	5 days	EC50	17.6 µM
S=C(Nc1ccccc1)Nc1ccc(Oc2nnc(-c3ccc(Cl)cc3)c3ccccc23)cc1	HepG2	MTT	1.25 µM, 24 h	viability	57.1%
CNc1ncc2c(/C=C/C(=O)N3CCOCC3)nn(CC3CCCC3)c2n1	OE33	resazurin	5 days	EC50	> 30 µM
CC(=NNC(N)=S)c1ccc(Nc2nnc(-c3ccc(Cl)cc3)c3ccccc23)cc1	HepG2	MTT	10 µM, 24 h	viability	7.32%
CCOC(=O)c1nn(-c2cccc(Cl)c2)/c(=N/N=C(\C)c2ccc(NC(=O)c3ccc(Cl)cc3)cc2)s1	HepG2	MTT	0.156 µM	viability	24.6%
O=C(Nc1ccc(Oc2nnc(-c3ccc(Cl)cc3)c3ccccc23)cc1)c1cccc([N+](=O)[O-])c1	HepG2	MTT	5 µM	cell death	94.8%
CC(C)(C)c1cnc(CSc2cnc(NC(=O)C3CCN(C(=O)CCCSc4cccc5c4C(=O)N(C4CCC(=O)NC4=O)C5=O)CC3)s2)o1 (stereo not drawn)	HH	CCK-8	0.25 µM	viability	86.7%
CNc1ncc2c(/C=C/C(=O)N3CCC(O)CC3)nn(CC3CCCC3)c2n1	OE33	resazurin	5 days	EC50	> 30 µM
O=C(Nc1ccc(Oc2nnc(-c3ccc(Cl)cc3)c3ccccc23)cc1)c1ccccc1	HepG2	MTT	2.5 µM, 24 h	viability	3.4%
